# Data: ChEMBL document CHEMBL3352599, “Radiosynthesis and biological evaluation of a novel enoyl-ACP reductase inhibitor for Staphylococcus aureus” (Eur J Med Chem, 2014)
# Assays:
# Kidney [1] = assay: Drug uptake in kidney of Swiss Webster systemic infected mouse model infected with methicillin-resistant Staphylococcus aureus BAA1762 at 3.7 MBq, iv after 60 mins; format: ADME, organism-based; settings: in vivo, 1 h
# How it was run: (§1)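 Neutropenic mice (ip cyclophosphamide) infected ip with 2×10^7 MRSA cells. [11C]-label given into the lateral tail vein in ethanol/saline (1/3) under isoflurane, then mice recovered and moved freely. Killed by cervical dislocation; blood taken by cardiac puncture, organs excised, weighed and well-counted. Reported as %ID/g, mean ± SD, n=3.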
# Lung [2] = assay: Drug uptake in lung of healthy Swiss Webster mouse at 3.7 MBq, iv after 40 mins; format: ADME, organism-based; settings: in vivo
# How it was run: as §1, with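 “Uninfected control mice.” for “Neutropenic mice (ip cyclophosphamide) infected ip with 2×10^7 MRSA cells.”, “spleen, lung, liver and kidney” for “organs”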
# Blood [3] = assay: Drug uptake in blood of healthy Swiss Webster mouse at 3.7 MBq, iv after 40 mins; format: ADME, organism-based; settings: in vivo
# How it was run: as §1, with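 “Uninfected control mice.” for “Neutropenic mice (ip cyclophosphamide) infected ip with 2×10^7 MRSA cells.”, “spleen, lung, liver and kidney” for “organs”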
# Lung [4] = assay: Drug uptake in lung of Swiss Webster systemic infected mouse model infected with methicillin-resistant Staphylococcus aureus BAA1762 at 3.7 MBq, iv after 40 mins; format: ADME, organism-based; settings: in vivo; how it was run: as §1
# Lung [5] = assay: Drug uptake in lung of healthy Swiss Webster mouse at 3.7 MBq, iv after 20 mins; format: ADME, organism-based; settings: in vivo
# How it was run: as §1, with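 “Uninfected control mice.” for “Neutropenic mice (ip cyclophosphamide) infected ip with 2×10^7 MRSA cells.”, “spleen, lung, liver and kidney” for “organs”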
# [6] = Drug uptake in healthy thigh of Swiss Webster thigh infected mouse model infected with methicillin-resistant Staphylococcus aureus BAA1762 at 3.7 MBq, iv after 45 mins; format: ADME, organism-based, Thigh muscle; settings: in vivo, 0.75 h
# How it was run: (§2)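 Neutropenic mice (ip cyclophosphamide) given 5×10^5 MRSA cells into the left thigh muscle. [11C]-label given into the lateral tail vein in ethanol/saline (1/3) under isoflurane, then mice recovered and moved freely. Killed by cervical dislocation; muscle from both thighs and blood collected, weighed and well-counted. Reported as %ID/g, mean ± SD, n=3.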
# Liver [7] = assay: Drug uptake in liver of Swiss Webster systemic infected mouse model infected with methicillin-resistant Staphylococcus aureus BAA1762 at 3.7 MBq, iv after 40 mins; format: ADME, organism-based; settings: in vivo; how it was run: as §1
# Liver [8] = assay: Drug uptake in liver of Swiss Webster systemic infected mouse model infected with methicillin-resistant Staphylococcus aureus BAA1762 at 3.7 MBq, iv after 60 mins; format: ADME, organism-based; settings: in vivo, 1 h; how it was run: as §1
# Blood [9] = assay: Drug uptake in blood of Swiss Webster thigh infected mouse model infected with methicillin-resistant Staphylococcus aureus BAA1762 at 3.7 MBq, iv after 60 mins; format: ADME, organism-based; settings: in vivo, 1 h; how it was run: as §2
# Blood [10] = assay: Drug uptake in blood of Swiss Webster systemic infected mouse model infected with methicillin-resistant Staphylococcus aureus BAA1762 at 3.7 MBq, iv after 40 mins; format: ADME, organism-based; settings: in vivo; how it was run: as §1
# Kidney [11] = assay: Drug uptake in kidney of Swiss Webster systemic infected mouse model infected with methicillin-resistant Staphylococcus aureus BAA1762 at 3.7 MBq, iv after 40 mins; format: ADME, organism-based; settings: in vivo; how it was run: as §1
# Spleen = assay: Drug uptake in spleen of healthy Swiss Webster mouse at 3.7 MBq, iv after 40 mins; format: ADME, organism-based; settings: in vivo
# How it was run: as §1, with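 “Uninfected control mice.” for “Neutropenic mice (ip cyclophosphamide) infected ip with 2×10^7 MRSA cells.”, “spleen, lung, liver and kidney” for “organs”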
# Lung [12] = assay: Drug uptake in lung of Swiss Webster systemic infected mouse model infected with methicillin-resistant Staphylococcus aureus BAA1762 at 3.7 MBq, iv after 60 mins; format: ADME, organism-based; settings: in vivo, 1 h; how it was run: as §1
# Blood [13] = assay: Drug uptake in blood of Swiss Webster systemic infected mouse model infected with methicillin-resistant Staphylococcus aureus BAA1762 at 3.7 MBq, iv after 20 mins; format: ADME, organism-based; settings: in vivo; how it was run: as §1
# Kidney [14] = assay: Drug uptake in kidney of healthy Swiss Webster mouse at 3.7 MBq, iv after 60 mins; format: ADME, organism-based; settings: in vivo, 1 h
# How it was run: as §1, with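 “Uninfected control mice.” for “Neutropenic mice (ip cyclophosphamide) infected ip with 2×10^7 MRSA cells.”, “spleen, lung, liver and kidney” for “organs”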
# Blood [15] = assay: Drug uptake in blood of healthy Swiss Webster mouse at 3.7 MBq, iv after 20 mins; format: ADME, organism-based; settings: in vivo
# How it was run: as §1, with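 “Uninfected control mice.” for “Neutropenic mice (ip cyclophosphamide) infected ip with 2×10^7 MRSA cells.”, “spleen, lung, liver and kidney” for “organs”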
# Blood [16] = assay: Drug uptake in blood of Swiss Webster thigh infected mouse model infected with methicillin-resistant Staphylococcus aureus BAA1762 at 3.7 MBq, iv after 30 mins; format: ADME, organism-based; settings: in vivo, 0.5 h; how it was run: as §2
# [17] = Drug uptake in healthy thigh of Swiss Webster thigh infected mouse model infected with methicillin-resistant Staphylococcus aureus BAA1762 at 3.7 MBq, iv after 60 mins; format: ADME, organism-based, Thigh muscle; settings: in vivo, 1 h; how it was run: as §2
# Lung [18] = assay: Drug uptake in lung of healthy Swiss Webster mouse at 3.7 MBq, iv after 60 mins; format: ADME, organism-based; settings: in vivo, 1 h
# How it was run: as §1, with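 “Uninfected control mice.” for “Neutropenic mice (ip cyclophosphamide) infected ip with 2×10^7 MRSA cells.”, “spleen, lung, liver and kidney” for “organs”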
# Liver [19] = assay: Drug uptake in liver of healthy Swiss Webster mouse at 3.7 MBq, iv after 40 mins; format: ADME, organism-based; settings: in vivo
# How it was run: as §1, with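 “Uninfected control mice.” for “Neutropenic mice (ip cyclophosphamide) infected ip with 2×10^7 MRSA cells.”, “spleen, lung, liver and kidney” for “organs”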
# [20] = Drug uptake in healthy thigh of Swiss Webster thigh infected mouse model infected with methicillin-resistant Staphylococcus aureus BAA1762 at 3.7 MBq, iv after 15 mins; format: ADME, organism-based, Thigh muscle; settings: in vivo, 0.25 h; how it was run: as §2
smiles,measurement,setting,value
CCCCCCc1ccc(Oc2ccccc2[11C]#N)c(O)c1,Drug uptake,Kidney [1],1.13 %ID/cc
same,Drug uptake,Lung [2],1.75 %ID/cc
same,Drug uptake,Blood [3],0.41 %ID/cc
same,Drug uptake,Lung [4],1.78 %ID/cc
same,Drug uptake,Lung [5],3.19 %ID/cc
same,Drug uptake,[6],0.42 %ID/cc
same,Drug uptake,Liver [7],5.25 %ID/cc
same,Drug uptake,Liver [8],7.31 %ID/cc
same,Drug uptake,Blood [9],0.26 %ID/cc
same,Drug uptake,Blood [10],0.38 %ID/cc
same,Drug uptake,Kidney [11],1.15 %ID/cc
same,Drug uptake,Spleen,0.37 %ID/cc
same,Drug uptake,Lung [12],2.01 %ID/cc
same,Drug uptake,Blood [13],0.67 %ID/cc
same,Drug uptake,Kidney [14],0.93 %ID/cc
same,Drug uptake,Blood [15],0.64 %ID/cc
same,Drug uptake,Blood [16],0.42 %ID/cc
same,Drug uptake,[17],0.33 %ID/cc
same,Drug uptake,Lung [18],1.32 %ID/cc
same,Drug uptake,Liver [19],9.69 %ID/cc
same,Drug uptake,[20],0.98 %ID/cc
